Published values of several laboratories.
Each line is one published result; the experiments were not run side by side.
Target: Serine/threonine-protein kinase Chk1 (CHEK1, Homo sapiens, UniProt O14757)
Sequence (O14757 1-476, as in one of the studies): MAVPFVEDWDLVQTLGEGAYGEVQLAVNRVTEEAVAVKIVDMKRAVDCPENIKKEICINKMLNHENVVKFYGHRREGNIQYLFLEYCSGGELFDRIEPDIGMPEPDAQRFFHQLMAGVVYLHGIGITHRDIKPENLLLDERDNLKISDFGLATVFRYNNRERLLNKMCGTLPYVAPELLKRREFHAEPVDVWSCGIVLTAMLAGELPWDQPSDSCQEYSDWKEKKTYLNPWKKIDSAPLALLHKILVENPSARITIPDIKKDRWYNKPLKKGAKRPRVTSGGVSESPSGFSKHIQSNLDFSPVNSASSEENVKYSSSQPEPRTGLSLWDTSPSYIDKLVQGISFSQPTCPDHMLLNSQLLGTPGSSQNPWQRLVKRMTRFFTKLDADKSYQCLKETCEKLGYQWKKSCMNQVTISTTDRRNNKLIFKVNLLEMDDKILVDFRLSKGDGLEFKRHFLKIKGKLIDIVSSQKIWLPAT

SMILES | assay | conditions | remaining binding
C[C@@H]1CCN(c2nccc(-c3cnn4ncccc34)n2)C1 | binding | 1 µM | 100%
c1cncc(-c2cccc(Nc3nccc(NC4CCCCC4)n3)c2)c1 | binding, competition with immobilised ligand | 10 µM | 94%
N[C@@H]1CCN(c2nccc(-c3cnn4ncccc34)n2)C1 | binding | 1 µM | 100%
COc1cnc(Nc2cccc(S(N)(=O)=O)c2)nc1N1CCN(c2ccccc2)C(=O)C1 | binding, competition with immobilised ligand | 1 µM | 100%
CC1CCCN1c1nccc(-c2cnn3ncccc23)n1 (stereo not drawn) | binding | 1 µM | 99%
CCCCN(CCCC)C(=O)CN1C[C@H](c2cc(OC)c3c(c2)OCO3)[C@@H](C(=O)O)[C@@H]1CC(C)(C)CCC | cell-free assay, competition with immobilised ligand | 1 µM | 100%
FC(F)(F)Oc1cccc(-c2cnc3ccc(-c4ccncc4)nn23)c1 | cell-free assay, competition with immobilised ligand | 5 µM | 100%
O=C(NCCCC1CCCCC1)c1ccc(CNC(=O)c2cnn(-c3ccccc3)c2C(F)(F)F)cc1 | cell-free assay, competition with immobilised ligand | 0.1 µM | 100%
COc1cnc(Nc2cccc(S(N)(=O)=O)c2)nc1N1CCN(c2ccccc2)CC1 | binding, competition with immobilised ligand | 1 µM | 100%
Cc1cc(-n2nc(Cc3cc(F)cc(C(F)(F)F)c3)nc2C)ccc1C(N)=O | cell-free assay, competition with immobilised ligand | 1 µM | 100%
F[C@@H]1CCN(c2nccc(-c3cnn4ncccc34)n2)C1 | binding | 1 µM | 92%
O=C(c1ccc(Nc2ncc(Cl)c(-c3ccc(Cl)s3)n2)cc1)N1CCC(N2CCCC2)CC1 | binding, competition with immobilised ligand | 1 µM | 37%
O=C(Nc1c[nH]nc1C(=O)NC1CCNCC1)c1cc(F)cc(F)c1 | binding, competition with immobilised ligand | 1 µM | 100%
O=C(NCCCN1CCOCC1)c1ccc(Nc2ncc(Cl)c(-c3ccc(Cl)s3)n2)cc1 | binding, competition with immobilised ligand | 1 µM | 57%
COc1ncc2cc3ccccc3nc2c1C#N | cell-free assay, competition with immobilised ligand | 5 µM | 100%
CC(=O)N1CCC(c2ccc(C(=O)NC(=N)N)cc2C(F)(F)F)CC1 | cell-free assay, competition with immobilised ligand | 1 µM | 95%
COc1ccnn2ncc(-c3ccnc(N(C)C)n3)c12 | binding | 1 µM | 94%
C[C@@H]1CN(c2ccc3ncc(-c4ccc5[nH]nc(C6CC6)c5c4)n3n2)C[C@H](C)O1 | binding, competition with immobilised ligand | 0.5 µM | 100%
N#Cc1ccc(Nc2ccc3[nH]c(=O)[nH]c3c2)c(Cl)c1 | cell-free assay, competition with immobilised ligand | 1 µM | 98%
Nc1ncc2c(n1)-c1c([nH]c3ccc(C#CC4CC4)cc13)CCCC2 | binding, competition with immobilised ligand | 1 µM | 97%
CNC(=O)c1ccc(Nc2ncc(C(F)(F)F)c(NCc3nccnc3N(C)S(C)(=O)=O)n2)cc1 | cell-free assay, competition with immobilised ligand | 0.1 µM | 100%
O=C(c1ccc(Nc2nccc(-c3cc4ccccc4s3)n2)cc1)N1CCC(N2CCCC2)CC1 | binding, competition with immobilised ligand | 1 µM | 100%
CN(C)c1nccc(-c2cnn3ncccc23)n1 | binding | 1 µM | 100%
CCc1ccccc1C(=O)Nc1n[nH]c2c(C)c(F)c(C3C(C#N)=C(C)N(C)C(C)=C3C#N)cc12 | cell-free assay, competition with immobilised ligand | 1 µM | 91%
